Legend:
[1] = Cytotoxicity against human MRC5 cells assessed as inhibition of cell proliferation measured after 72 hrs by MTT assay; type: toxicity, cell-based
Summary of the method: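 SV-40 transformed fetal lung fibroblasts kept in DMEM with 10% hiFBS and penicillin/streptomycin at 37 °C, 5% CO₂. Cells trypsinized, seeded at 4 x 10⁴ cell/ml and exposed to increasing concentrations for 72 h at 37 °C. Viability read by colorimetric MTT. EC₅₀ taken as the concentration reducing growth by 50% versus untreated cells.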

[2] = test system: Trypanosoma brucei brucei; test: Antitrypanosomal activity against bloodstream form of Trypanosoma brucei brucei S16 assessed as inhibition of proliferation measured after 72 hrs by alamarBlue assay; type: functional; details: S16, 72 h
Summary of the method: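 Bloodstream forms cultured in HMI-9 with 10% hiFBS at 37 °C, 5% CO₂. Seeded at 1 × 10⁴ per mL with increasing compound concentrations for 72 h under the same conditions. Proliferation read by alamarBlue fluorescence, excitation 550 nm and emission 590 nm.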

[3] = Selectivity index, ratio of IC50 for human MRC5 cells to IC50 for bloodstream form of Trypanosoma brucei brucei S16; type: toxicity, cell-based; details: read-out: Ratio IC50
Leishmania donovani [4] = test: Antileishmanial activity against Leishmania donovani MHOM/ET/67/HU3 axenic amastigotes at 20 uM after 72 hrs by resazurin-based assay relative to control; type: functional; details: MHOM/ET/67/HU3, 72 h
Summary of the method: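 Axenic amastigotes grown in Schneider medium with 20% hiFBS, pH 5.4, 37 °C, 5% CO₂. 10⁶ parasites/ml exposed to a single 20 μM concentration for 72 h at 37 °C. Viability read by resazurin assay, reported as percent inhibition.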

Leishmania donovani [5] = test: Antileishmanial activity against Leishmania donovani MHOM/ET/67/HU3 intracellular amastigotes infected in human THP1 cells after 72 hrs by luciferase coupled luminescence assay; type: functional, cell-based; details: MHOM/ET/67/HU3, THP-1, 72 h
Summary of the method: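 Luciferase-expressing parasite line. THP-1 cells differentiated with 20 ng/mL PMA for 48 h, then 24 h in fresh medium, seeded at 3x10⁴ macrophages/well and infected with late-stage promastigotes at a macrophage:parasite ratio of 1:10. Infected cultures exposed to a range of concentrations in RPMI 1640 with 10% hiFBS at 37 °C, 5% CO₂ for 72 h, then lysed. Luminescence read as intracellular parasite growth.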

[6] = test system: Trypanosoma brucei brucei; test: Potency index, ratio of IC50 for hydroxytyrosol to IC50 for test compound against bloodstream form of Trypanosoma brucei brucei S16; type: functional
[7] = test system: Trypanosoma brucei brucei; test: Potency index, ratio of IC50 for tyrosol to IC50 for test compound against bloodstream form of Trypanosoma brucei brucei S16; type: functional
[8] = Selectivity index, ratio of IC50 for human MRC5 cells to IC50 for intracellular amastigotes of Leishmania donovani MHOM/ET/67/HU3 infected in human THP1 cells; type: toxicity, cell-based; details: read-out: Ratio IC50
Leishmania major = test: Leishmanicidal activity against Leishmania major MHOM/TN/95/GLC94 promastigotes after 24 hrs by MTT assay; type: functional; details: MHOM/TN/95/GLC94, 24 h
Leishmania infantum = test: Leishmanicidal activity against Leishmania infantum MHOM/TN/94/LV50 promastigotes after 24 hrs by MTT assay; type: functional; details: MHOM/TN/94/LV50, 24 h
Leishmania donovani [9] = test: Potency index, ratio of IC50 for tyrosol to IC50 for test compound against intracellular amastigotes of Leishmania donovani MHOM/ET/67/HU3 infected in human THP1 cells; type: functional, THP-1
Leishmania donovani [10] = test: Antileishmanial activity against Leishmania donovani MON-2 MHOM/IN/1996/THAK35 amastigotes infected in mouse J774A.1 cells after 72 hrs by alamarBlue assay; type: functional, cell-based; details: MON-2 MHOM/IN/1996/THAK35, J774.A1, 72 h
[11] = test system: Trypanosoma brucei rhodesiense; test: Antitrypanosomal activity against Trypanosoma brucei rhodesiense; type: functional

SMILES | IC50 at 72 h [1] [µM] | IC50 [2] [µM] | selectivity ratio [3] | inhibition at 20 µM (Leishmania donovani [4]) [%] | IC50 (Leishmania donovani [5]) [µM] | Ratio IC50 [6] | Ratio IC50 [7] | selectivity ratio [8] | IC50 (Leishmania major) [µM] | IC50 (Leishmania infantum) [µM] | Ratio IC50 (Leishmania donovani [9]) | IC50 (Leishmania donovani [10]) [µM] | IC50 [11] [µM]
CC(=O)OCCc1ccc(O)c(O)c1 | > 50 | 43.4 | > 1 | 48 | > 10 | 1 |  |  |  |  |  |  | 
Oc1ccc(CCN=C=S)cc1O | 21.1 | 9.87 | 2 |  |  | 5 |  |  |  |  |  |  | 
CCCCCCCCCCOCCc1ccc(OCc2ccccc2)c(OCc2ccccc2)c1 | > 50 | > 10 | > 5 |  |  | >5 |  |  |  |  |  |  | 
CCCCCCCCCCCCOCCc1ccc(O)c(O)c1 | 13.2 | 0.63 | 21 |  |  | 75 |  |  |  |  |  |  | 
CCCCCCCCCCCCSCCc1ccc(OCc2ccc(OC)cc2)c(OCc2ccc(OC)cc2)c1 | > 50 | > 10 | > 5 |  |  | 5 |  |  |  |  |  |  | 
CCCCCCCCCCCC(=O)NCCc1ccc(O)c(O)c1 | > 50 | 8.74 | > 5 |  |  | 5 |  |  |  |  |  |  | 
CCCCCCCCCCCC(=O)OCCc1ccc2c(c1)OCO2 | > 50 | > 10 | > 5 |  |  | >5 |  |  |  |  |  |  | 
O=S(=O)([O-])Oc1ccc(CCO)cc1.[K+] | 106 | 41.6 | 2.6 | 36 |  |  | 0.16 |  |  |  |  |  | 
CCCCCCCCCCCCNC(=S)NCCc1ccc(O)c(O)c1 | 2.96 | 0.77 | 4 |  |  | 62 |  |  |  |  |  |  | 
CCCCCCCCCCOCCc1ccc(OCc2ccc(OC)cc2)c(OCc2ccc(OC)cc2)c1 | > 50 | > 10 | > 5 |  |  | >5 |  |  |  |  |  |  | 
CCCCCCCCCCCC(=O)OCCc1ccc(O)cc1 | 67.2 | 16.2 | 4.1 | 32 |  |  | 0.52 |  |  |  |  |  | 
CCCCCCCC(=O)OCCc1ccc(O)c(O)c1 | 104 | 9.6 | 11 | 45 | > 10 | 5 |  | 10.3 |  |  |  |  | 
CCCCCCCCCC(=O)NCCc1ccc(O)c(O)c1 | > 50 | > 10 | > 5 |  |  | 5 |  |  |  |  |  |  | 
CC(=O)OCCc1ccc(O)cc1 | 114 | 79.4 | 1.4 | 28 |  |  | 0.13 |  |  |  |  |  | 
CCCCCCCCCCCC(=O)OCCc1ccc(O)c(O)c1 | 38.1 | 0.36 | 101 to 106 | 56 | > 10 | 132 |  |  |  |  |  |  | 
CCCCCCCCCCCCCC(=O)OCCc1ccc(O)c(O)c1 | > 50 | 2.29 | > 22 | 53 | > 10 | 21 |  |  |  |  |  |  | 

SMILES | IC50 at 72 h [1] [µM] | IC50 [2] [µM] | selectivity ratio [3] | inhibition at 20 µM (Leishmania donovani [4]) [%] | IC50 (Leishmania donovani [5]) [µM] | Ratio IC50 [6] | Ratio IC50 [7] | selectivity ratio [8] | IC50 (Leishmania major) [µM] | IC50 (Leishmania infantum) [µM] | Ratio IC50 (Leishmania donovani [9]) | IC50 (Leishmania donovani [10]) [µM] | IC50 [11] [µM]
CCCCCCCCCCNC(=S)NCCc1ccc(O)c(O)c1 | 24.8 | 0.74 | 33 |  |  | 64 |  |  |  |  |  |  | 
CCCCCCCCCC(=O)OCCc1ccc(O)cc1 | 172 | 81.4 | 2.1 | 34 |  |  | 0.16 |  | 65 | 132 |  |  | 
O=C(O)[C@H]1O[C@@H](Oc2ccc(CCO)cc2)[C@H](O)[C@@H](O)[C@@H]1O | 110 | 61.5 | 1.8 | 36 |  |  | 0.17 |  |  |  |  |  | 
CCCCCCCC(=O)OCCc1ccc(O)cc1 | 133 | 56.8 | 2.3 | 46 | > 10 |  | 0.22 | 13.3 |  |  | 1 |  | 
CCCCCCCCCCOCCc1ccc(O)c(O)c1 | > 50 | 1.29 | > 38 |  |  | 37 |  |  |  |  |  |  | 
CCCCCC(=O)OCCc1ccc(O)cc1 | 166 | 59.1 | 2.8 | 44 | > 10 |  | 0.16 | 16.6 |  |  | 1 |  | 
CCCCCCCCCCCCSCCc1ccc(OCc2ccccc2)c(OCc2ccccc2)c1 | > 50 | > 10 | > 5 |  |  | 5 |  |  |  |  |  |  | 
CCCCCCCCCC(=O)OCCc1ccc2c(c1)OCO2 | > 50 | > 10 | > 5 |  |  | >5 |  |  |  |  |  |  | 
C[C@@H]1[C@H](O)[C@@H](C)/C=C/C=C/C=C/C=C/C=C/C=C/C=C/[C@H](O[C@@H]2O[C@H](C)[C@@H](O)[C@H](N)[C@@H]2O)C[C@@H]2O[C@](O)(C[C@@H](O)C[C@@H](O)[C@H](O)CC[C@@H](O)C[C@@H](O)CC(=O)O[C@H]1C)C[C@H](O)[C@H]2C(=O)O [AMPHOTERICIN B] |  |  |  |  | 0.1 |  |  |  |  |  |  |  | 
NCCc1ccc(O)c(O)c1 [DOPAMINE] | 68.9 | > 10 | 7 |  |  | 5 |  |  |  |  |  |  | 
CCCC(=O)OCCc1ccc(O)c(O)c1 [HYDROXYTYROSOL BUTANOATE] | 71.5 | 9.4 | 8 | 48 | > 10 | 5 |  | 7.1 |  |  |  |  | 
CCCCCCCCCC(=O)OCCc1ccc(O)c(O)c1 [HYDROXYTYROSOL DECANOATE] | 71.1 | 0.6 | 118 | 54 | 8.44 | 79 |  | 8.4 |  |  |  |  | 
CCCCCCCCCCCCCCCC(=O)OCCc1ccc(O)c(O)c1 [HYDROXYTYROSOL PALMITATE] | > 50 | 2.43 | > 21 | 52 | > 10 | 20 |  |  |  |  |  |  | 
OCCc1ccc(O)c(O)c1 [HYDROXYTYROSOL] | > 50 | 47.5 | > 1 | 0 |  |  |  |  |  |  |  | 393 | 
Cc1ccc(C(=O)Nc2ccc(S(=O)(=O)O)c3cc(S(=O)(=O)O)cc(S(=O)(=O)O)c23)cc1NC(=O)c1cccc(NC(=O)Nc2cccc(C(=O)Nc3cc(C(=O)Nc4ccc(S(=O)(=O)O)c5cc(S(=O)(=O)O)cc(S(=O)(=O)O)c45)ccc3C)c2)c1 [SURAMIN] |  | 0.038 |  |  |  |  |  |  |  |  |  |  | 
OCCc1ccc(O)cc1 [TYROSOL] | > 500 | > 10 | > 5 | 50 | > 10 |  |  | 5 |  |  |  |  | > 15

From ChEMBL document CHEMBL3856184, “Tyrosol and hydroxytyrosol derivatives as antitrypanosomal and antileishmanial agents” (Eur J Med Chem, 2016)
